NR3A LBD binder – binders of NR3A ligand-binding domain, primary screen, biophysical, differential scanning fluorimetry, uHTS | Glutamate receptor ionotropic, NMDA 3A (GRIN3A) ligand-binding domain | NR3A LBD differential scanning fluorimetry, Tm shift; 0% = protein alone, 100% = glycine-bound protein | Tm shift relative to glycine control, % at 25 µM | hit rate 2.5% among 340,000;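 active = melting temperature shift of at least 10% of the positive control shift, at one fixed dose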
EBNA-1 inh – EBNA-1 DNA-binding inhibitors, primary screen, biochemical, fluorescence polarization; AID 1950, 2009; hit rate 0.34% among 300,000; inhibition, % at 14.8 µM; in the data active = inhibition above about 28%
ZTA DNA inh – counter-screen for EBNA-1 inhibitors: inhibitors of Epstein-Barr virus ZTA; P03206; ZTA-DNA binding, fluorescence polarization; inhibition, % at 11 µM; hit rate 0.15% among 320,000; AID 2234; in the data active = inhibition above about 33%
Target sequence (P03206 whole entry, looked up): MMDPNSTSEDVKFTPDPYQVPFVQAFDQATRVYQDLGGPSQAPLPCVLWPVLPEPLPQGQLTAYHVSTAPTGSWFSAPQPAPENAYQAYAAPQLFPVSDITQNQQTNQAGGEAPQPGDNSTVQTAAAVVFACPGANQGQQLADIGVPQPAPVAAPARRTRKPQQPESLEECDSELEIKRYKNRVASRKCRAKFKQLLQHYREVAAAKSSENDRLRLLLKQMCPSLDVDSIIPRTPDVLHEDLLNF
FID counter – compounds displacing fluorescent DNA intercalator, primary screen, artefact control for HCV NS3 helicase inhibitor project, biochemical, FID fluorescence. inhibition, % at 7.9 µM. DNA fluorescent intercalator displacement. hit rate 0.17% among 290,000; in the data active = inhibition above about 37%;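 also: 0% = vehicle and 100% = reference compound; higher means more ethidium bromide displaced from hairpin DNA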
FGF22 binding – binders of human FGF22 protein, primary screen, FGF22 synaptogenesis inhibitor project, biophysical, thermal shift, single point. Fibroblast growth factor 22 (Homo sapiens), Q9HCT0. AID 651658, 2012. recombinant FGF22 thermal shift, SYPRO orange fluorescence; percent of sucrose octasulfate shift, DMSO zero. hit rate 1.5% among 340,000. activity (Tm shift, normalised), % at 9.99 µM;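 active = mean Tm shift, scaled 0 neutral to 100 positive control, at about 1.3% or above, every replicate too, limit read from the data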
Target sequence (Q9HCT0 whole entry, looked up): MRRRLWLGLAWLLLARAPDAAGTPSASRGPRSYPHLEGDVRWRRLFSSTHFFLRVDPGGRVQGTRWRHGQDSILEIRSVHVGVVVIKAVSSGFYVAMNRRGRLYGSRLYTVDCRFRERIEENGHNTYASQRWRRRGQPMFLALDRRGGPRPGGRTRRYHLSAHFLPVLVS
NS3 helicase inh – inhibitors of HCV NS3 helicase, primary screen, biochemical, Cy5 molecular beacon fluorescence | inhibition, % at 10.9 µM | NS3 helicase DNA unwinding | hit rate 0.56% among 290,000;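 active = inhibition above the mean of all tested compounds plus 3 SD, set per campaign, cut at about 35% in these data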;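 also: 0% = DMSO wells and 100% = thioflavine S control wells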
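test system = hepatitis C virus NS3 helicase domain fragment enzyme | reagent = annealed dual-labelled DNA beacon duplex, ATP-started | times = 1 h at 25 °C | detection = Cy5 fluorescence, 0 and 60 min reads | read-out basis = percent inhibition from t60/t0 fluorescence ratio | control set = DMSO and thioflavine S | replication = one well per compound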
Active calls of the source: *; · = not tested or not shown. An excerpt weighted towards active compounds, which were near 3.6% of everything screened.

SMILES	NR3A LBD binder	EBNA-1 inh	ZTA DNA inh	FID counter	FGF22 binding	NS3 helicase inh
S=C1NCCOCCOCCOCCOCCNC(=S)N2CCOCCOCCN1CCOCC2	2	2	6	-22	0	4
O=C(Nc1ccc(Cl)cc1)c1nc[nH]c1C(=O)NCCN(CCNC(=O)c1[nH]cnc1C(=O)Nc1ccc(Cl)cc1)CCNC(=O)c1[nH]cnc1C(=O)Nc1ccc(Cl)cc1	19*	·	·	·	·	·
CCc1ccc(OCC(=O)NC(NC(=S)Nc2ccc(Cl)cc2)C(Cl)(Cl)Cl)cc1 (stereo unspecified)	24*	-9	-1	-2	0	1
CCOC(=O)[C@]12CCC=C1N(Cc1ccco1)C(=O)[C@H](CC(=O)NCc1ccc(C)o1)C2	·	·	·	·	43*	·
Cc1oc(-c2ccc(Cl)cc2)nc1CN1CCCC(C(=O)NCCCN2CCOCC2)C1 (stereo unspecified)	0	-5	2	45*	·	-59
Cc1ccccc1OCCNC(=O)/C=C/c1ccc([N+](=O)[O-])cc1	-2	3	15	-4	·	-5
O=C(O)C1Cc2ccccc2CN1C(=O)COc1ccc(Cl)cc1 (stereo unspecified)	-2	-4	-4	-21	43*	1
NC(N)=N/N=C/c1cccc(Cl)c1Cl	1	3	4	13	0	-11
COc1ccc(NC(=O)Nc2ccc3c(c2)CC(=O)N([C@@H](C)CO)C[C@H](C)[C@@H](CN(C)C(=O)Nc2ccc4c(c2)OCO4)O3)cc1	·	·	·	·	0	·
CCOC(=O)[C@@H]1[C@H]2COc3ccccc3[C@H]2N2C(=O)N(c3cccc(C)c3)C(=O)[C@]12C	0	·	·	·	0	·
O=C(Nc1ccc(N2CCCC2)cc1)c1cccc(-c2cc3ccccc3oc2=O)c1	1	-15	6	4	0	-21
COc1ccc(OC)c(/C=C2\S/C(=N/NC(=O)c3ccc4ccccc4c3)NC2=O)c1	17*	6	7	0	0	5
O=C(C[C@H]1C[C@@H]2c3cc(NS(=O)(=O)c4ccc(F)cc4)ccc3O[C@@H]2[C@H](CO)O1)NC1CCCCC1	·	·	·	·	0	·
CCOc1ccc(N2C(=O)CC(N(CCc3ccc(OC)cc3)C(=O)/C=C/C(=O)O)C2=O)cc1 (stereo unspecified)	-2	-7	-4	-35	0	-10
Cc1cccc(OCC(=O)NCC(=O)N/N=C/c2cc(Br)cc(Br)c2O)c1	17*	-14	-1	-1	0	3
CC1=C(C(=O)OCC2CCCO2)C(c2coc3ccc(C)cc3c2=O)C2=C(CCCC2=O)N1 (stereo unspecified)	-2	-19	-4	-28	64*	0
COc1cccc(NC(=O)CN(C)C(=O)/C=C/c2cn(-c3ccccc3)nc2-c2ccc(C)cc2)c1	17*	2	3	·	0	·
S=C(Nc1ccccc1Cl)Nc1ccc(Cl)cc1Cl	0	-6	5	1	·	1
Fc1ccc(NC(=S)Nc2cccc(Cl)c2)cc1	13*	-6	-23	-2	·	12
CO[C@@H]1CN(C)C(=O)c2cc(NS(=O)(=O)c3ccc(Oc4ccccc4)cc3)ccc2OC[C@H](C)NC[C@H]1C	·	·	·	·	0	·
CC(=O)C1=C(NC(=O)c2ccccc2F)C[C@@H]2[C@H]1C2(C)C	14*	0	2	-16	·	-2
C[C@H](CO)N1C[C@H](C)[C@@H](CN(C)S(=O)(=O)c2ccc(F)cc2)Oc2ccc(NC(=O)CCCCCC(=O)Nc3ccccc3N)cc2C1=O	·	·	·	·	0	·
O=C(C[C@@H]1C=C[C@H](NC(=O)Nc2ccc3c(c2)OCO3)[C@@H](CO)O1)NCc1ccc(F)cc1	·	·	·	·	0	·
COc1ccc(/C=N/n2cnc3c(sc(=S)n3-c3ccccc3)c2=O)cc1	16*	1	-2	-1	0	-6
Cc1ccc(S(=O)(=O)Nc2ccc(NC(=O)Nc3ccc(F)cc3F)cc2)cc1	29*	3	1	-5	·	-6
SMILES	NR3A LBD binder	EBNA-1 inh	ZTA DNA inh	FID counter	FGF22 binding	NS3 helicase inh
COc1cc(/C=N/NC(=O)c2ccc3nc[nH]c3c2)ccc1O	26*	-4	-6	0	0	-2
Cc1ccccc1OCc1nc(-c2cccnc2)no1	-1	1	-16	-23	46*	2
COCC(=O)NC[C@H]1N[C@H](CO)[C@@H]1c1ccc(-c2ccccc2F)cc1	·	·	·	·	-1	·
CCOc1ccc(Br)cc1S(=O)(=O)Nc1cccc(S(=O)(=O)N(C)c2ccccc2)c1	12*	0	-4	-16	0	-27
Cc1ccc(COc2ccc(/C=N/NC(=O)c3nnn(-c4nonc4N)c3COc3ccc(F)cc3)cc2)cc1	21*	4	0	-3	0	-8
COc1cc(NS(=O)(=O)c2ccc(NC(C)=O)cc2)ncn1	-1	4	-8	-4	·	-9
Cc1c(N(C)C(=O)C23CC4CC(CC(C4)C2)C3)c(=O)n(-c2ccccc2)n1C	11*	3	-12	-17	·	9
COc1ccc(NC(=O)Cn2nnc(C(=O)Nc3ccc(F)c(Cl)c3)c2N)cc1OC	78*	-2	10	-7	0	4
COCCn1c(SCC(=O)N(C)C2CCS(=O)(=O)C2)nc2ccccc2c1=O (stereo unspecified)	0	-5	-8	-7	0	4
CC(C)NC(=O)N(C)C[C@@H]1Oc2cc(-c3ccncc3)ccc2S(=O)(=O)N([C@H](C)CO)C[C@H]1C	·	·	·	·	0	·
C[C@@H]1CN([C@H](C)CO)C(=O)c2cc(NC(=O)Nc3cccc4ccccc34)ccc2O[C@H]1CN(C)Cc1ccc(C(F)(F)F)cc1	23*	·	·	·	0	·
CC=Cc1ccc2n(c1=O)C[C@H]1[C@H](CO)[C@@H](C(=O)N3CCc4ccccc4C3)[C@@H]2N1Cc1ccccc1 (mixture of isomers)	·	·	·	·	0	·
O=C(N/N=C/c1cn(-c2ccccc2)nc1-c1cccnc1)c1ccccc1	-2	0	6	-17	1	-13
COc1ccc(C(O)(CCC(C)C)C(CN2CCOCC2)c2ccc(Cl)cc2)cc1 (stereo unspecified)	16*	1	6	-13	0	-33
CCS(=O)(=O)N1CCCCN2[C@H](CO)[C@@H](c3ccc(C#CC(C)(C)O)cc3)[C@@H]2C1	·	·	·	·	0	·
CCN(c1ccccc1)S(=O)(=O)c1ccc(Cl)c(C(=O)OCC(=O)NC(=O)C(C)C)c1	-2	8	9	-17	43*	10
O=C1NC(=S)S/C1=C\c1cccc([N+](=O)[O-])c1	12*	·	·	·	0	·
O=C(COc1ccc(C(=S)N2CCOCC2)cc1)Nc1ccccc1C(F)(F)F	-2	3	10	-29	44*	8
CS(=O)(=O)N1CC(=O)N2[C@@H](CO)[C@H](c3ccc(C#CCc4ccccc4)cc3)[C@@H]2C1	·	·	·	·	1	·
CC(=O)N[C@@H]1CC[C@@H](CCNC(=O)Nc2ccc(C(F)(F)F)cc2)O[C@H]1CO	·	·	·	·	0	·
COc1ccc(S(=O)(=O)Nc2ccc3c(c2)CC(=O)N([C@@H](C)CO)C[C@@H](C)[C@H](CN(C)C(=O)Nc2ccc(F)cc2)O3)cc1	·	·	·	·	0	·
COc1ccc(NC(=O)Nc2cccc3c2O[C@H](CN(C)S(=O)(=O)c2cn(C)cn2)[C@@H](C)CN([C@@H](C)CO)C3=O)cc1	·	·	·	·	-1	·

Screening results from PubChem BioAssay.
